Data taken from ChEMBL document CHEMBL5674880 (PLoS One, 2018).
One block for each molecule: values may come before it.

Legend:
Type in all cases: functional, cell-based
A-431 = assay: Antiproliferative activity against human A-431 cells after 10 days; conditions: A-431, 240 h
In short: (§1)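 Tested as part of a 240-line cancer cell panel (Eurofins Oncopanel); all lines were mycoplasma-negative and STR-verified. Cells were exposed to a compound concentration series in 2D culture for 10 days. The highest concentration was 10 μM or 25 μM, depending on the inhibitor. Antiproliferative IC50 was derived from the mean of three biological replicates.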

HT-29 = assay: Antiproliferative activity against human HT-29 cells after 10 days; conditions: HT-29, 240 h
In short: (§2)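 10-day 2D proliferation screen of a broad cancer cell panel (about 240 lines, Eurofins Oncopanel). All lines were mycoplasma negative and STR verified. Compounds were dosed up to a top concentration of 10 μM or 25 μM, depending on the inhibitor. Anti-proliferative IC50 values are the average of three biological replicates.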

Daudi = assay: Antiproliferative activity against human Daudi cells after 10 days; conditions: 240 h; in short: as §2
DoTc2-4510 = assay: Antiproliferative activity against human DoTc2-4510 cells after 10 days; conditions: DoTc2-4510, 240 h; in short: as §2
CFPAC-1 = assay: Antiproliferative activity against human CFPAC-1 cells after 10 days; conditions: CFPAC-1, 240 h; in short: as §1
SW-403 = assay: Antiproliferative activity against human SW403 cells after 10 days; conditions: SW-403, 240 h
SU.86.86 = assay: Antiproliferative activity against human SU-86-86 cells after 10 days; conditions: SU.86.86, 240 h
AN3-CA = assay: Antiproliferative activity against human AN3-CA cells after 10 days; conditions: 240 h; in short: as §1
[1] = Antiproliferative activity against human SKO-007 cells after 10 days; conditions: SKO-007, 240 h
SK-BR-3 = assay: Antiproliferative activity against human SK-BR-3 cells after 10 days; conditions: SK-BR-3, 240 h
A 172 = assay: Antiproliferative activity against human A-172 cells after 10 days; conditions: A 172, 240 h; in short: as §1
BT-549 = assay: Antiproliferative activity against human BT-549 cells after 10 days; conditions: BT-549, 240 h; in short: as §1
CRO-AP2 = assay: Antiproliferative activity against human CRO-AP2 cells after 10 days; conditions: CRO-AP2, 240 h; in short: as §2
UMUC3 = assay: Antiproliferative activity against human UM-UC-3 cells after 10 days; conditions: UMUC3, 240 h
A549 = assay: Antiproliferative activity against human A549 cells after 10 days; conditions: A549, 240 h; in short: as §1
C-33-A = assay: Antiproliferative activity against human C-33-A cells after 10 days; conditions: 240 h; in short: as §1
SK-MEL3 = assay: Antiproliferative activity against human SK-MEL3 cells after 10 days; conditions: SK-MEL3, 240 h
ES-2 = assay: Antiproliferative activity against human ES2 cells after 10 days; conditions: ES-2, 240 h; in short: as §2
[2] = Antiproliferative activity against human KPL-1 cells after 10 days; conditions: KPL-1, 240 h
In short: (§3)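 Broad cancer cell line panel (Eurofins Oncopanel, about 240 lines; mycoplasma negative, STR verified) grown in 2D culture and exposed to compound in a 10-day proliferation assay. The top concentration was 10 μM for the SMYD2 inhibitor series and 25 μM for the SMYD3 inhibitor. The proliferative IC50 is taken from concentration-response data, each value the mean of three biological replicates.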

CAL-62 = assay: Antiproliferative activity against human CAL-62 cells after 10 days; conditions: CAL-62, 240 h; in short: as §1
HPAF-II = assay: Antiproliferative activity against human HPAF-II cells after 10 days; conditions: 240 h; in short: as §2
SNU-5 = assay: Antiproliferative activity against human SNU-5 cells after 10 days; conditions: SNU-5, 240 h
HT = assay: Antiproliferative activity against human HT cells after 10 days; conditions: 240 h; in short: as §2
Jurkat = assay: Antiproliferative activity against human Jurkat cells after 10 days; conditions: 240 h; in short: as §3
MHH-PREB-1 = assay: Antiproliferative activity against human MHH-PREB-1 cells after 10 days; conditions: MHH-PREB-1, 240 h; in short: as §3
Calu-6 = assay: Antiproliferative activity against human Calu-6 cells after 10 days; conditions: Calu-6, 240 h; in short: as §2
AGS = assay: Antiproliferative activity against human AGS cells after 10 days; conditions: 240 h; in short: as §1
JEG-3 = assay: Antiproliferative activity against human JEG-3 cells after 10 days; conditions: JEG-3, 240 h
In short: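 Cell lines run in the Eurofins Oncopanel broad cancer panel, all mycoplasma-negative and STR-verified. Cells were exposed to a compound concentration series in a 10-day proliferation assay, and an anti-proliferative IC50 was derived. Values are the mean of three biological replicates.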

NCI-H446 = assay: Antiproliferative activity against human NCI-H446 cells after 10 days; conditions: NCI-H446, 240 h; in short: as §3
Ramos = assay: Antiproliferative activity against human Ramos cells after 10 days; conditions: 240 h
LNCaP = assay: Antiproliferative activity against human LNCaP cells after 10 days; conditions: 240 h; in short: as §3
SK-MES-1 = assay: Antiproliferative activity against human SK-MES-1 cells after 10 days; conditions: SK-MES-1, 240 h
DMS-53 = assay: Antiproliferative activity against human DMS-53 cells after 10 days; conditions: DMS-53, 240 h; in short: as §2
[3] = Antiproliferative activity against human TE 381.T cells after 10 days; conditions: 240 h
FaDu = assay: Antiproliferative activity against human FaDu cells after 10 days; conditions: 240 h; in short: as §2
Caov-3 cell line = assay: Antiproliferative activity against human Caov-3 cells after 10 days; conditions: Caov-3, 240 h; in short: as §2
SJSA-1 = assay: Antiproliferative activity against human SJSA-1 cells after 10 days; conditions: SJSA-1, 240 h
CAMA-1 = assay: Antiproliferative activity against human CAMA-1 cells after 10 days; conditions: CAMA-1, 240 h; in short: as §1
SW 954 = assay: Antiproliferative activity against human SW 954 cells after 10 days; conditions: SW 954, 240 h
ACHN = assay: Antiproliferative activity against human ACHN cells after 10 days; conditions: 240 h; in short: as §1
CWR22R = assay: Antiproliferative activity against human 22Rv1 cells after 10 days; conditions: 22Rv1, 240 h; in short: as §1
769-P = assay: Antiproliferative activity against human 769-P cells after 10 days; conditions: 240 h; in short: as §1
HEL 92.1.7 = assay: Antiproliferative activity against human HEL 92.1.7 cells after 10 days; conditions: HEL 92.1.7, 240 h; in short: as §2
DK-MG = assay: Antiproliferative activity against human DK-MG cells after 10 days; conditions: 240 h; in short: as §2
EM-2 = assay: Antiproliferative activity against human EM-2 cells after 10 days; conditions: EM-2, 240 h; in short: as §2
786-0 = assay: Antiproliferative activity against human 786-0 cells after 10 days; conditions: 786-0, 240 h; in short: as §1
Malme-3M = assay: Antiproliferative activity against human Malme-3M cells after 10 days; conditions: 240 h; in short: as §3
COLO 320DM = assay: Antiproliferative activity against human COLO 320DM cells after 10 days; conditions: 240 h; in short: as §1
NCI-H520 = assay: Antiproliferative activity against human NCI-H520 cells after 10 days; conditions: NCI-H520, 240 h; in short: as §3
NCI-H69 = assay: Antiproliferative activity against human NCI-H69 cells after 10 days; conditions: NCI-H69, 240 h; in short: as §3

IC50 (A-431): 6.35 µM | IC50 (HT-29): 1.26 µM | IC50 (Daudi): 0.857 µM | IC50 (SW-403): 3.12 µM | IC50 (SK-BR-3): 1.17 µM | IC50 (BT-549): 3.29 µM | IC50 (A549): 3.39 µM | IC50 (SK-MEL3): 1.39 µM | IC50 (SNU-5): 3.32 µM | IC50 (Jurkat): 0.925 µM | IC50 (Calu-6): 3.68 µM | IC50 (AGS): 1.27 µM | IC50 (NCI-H446): 3.16 µM | IC50 (Ramos): 1.04 µM | IC50 (LNCaP): 3.44 µM | IC50 (SK-MES-1): 1.18 µM | IC50 (SJSA-1): 1.47 µM | IC50 (ACHN): 3.21 µM | IC50 (786-0): 2.1 µM | IC50 (COLO 320DM): 2.11 µM | IC50 (NCI-H520): 2.7 µM | IC50 (NCI-H69): 2.74 µM
Structure (SMILES): Cc1cn(CCN2CCN(c3ccccc3-c3cc(C#N)cc(C(=O)NCCCN4CCCC4)c3)CC2)c2ccccc12
IC50 (DoTc2-4510): 1.07 µM | IC50 (CFPAC-1): 1.48 µM | IC50 (SU.86.86): 3.55 µM | IC50 (AN3-CA): 2.42 µM | IC50 [1]: 0.855 µM | IC50 (A 172): 1.96 µM | IC50 (CRO-AP2): 2.26 µM | IC50 (UMUC3): 2.91 µM | IC50 (C-33-A): 3.23 µM | IC50 (ES-2): 1.32 µM | IC50 [2]: 3.43 µM | IC50 (CAL-62): 2.07 µM | IC50 (HPAF-II): 1.6 µM | IC50 (HT): 1.93 µM | IC50 (MHH-PREB-1): 1.06 µM | IC50 (JEG-3): 1.5 µM | IC50 (DMS-53): 3.17 µM | IC50 [3]: 1.99 µM | IC50 (FaDu): 2.36 µM | IC50 (Caov-3 cell line): 2.6 µM | IC50 (CAMA-1): 2.93 µM | IC50 (SW 954): 4.07 µM | IC50 (CWR22R): 1.06 µM | IC50 (769-P): 2.76 µM | IC50 (HEL 92.1.7): 3.53 µM | IC50 (DK-MG): 6.42 µM | IC50 (EM-2): 2.22 µM | IC50 (Malme-3M): 2.4 µM

IC50 (A-431): > 10 µM | IC50 (HT-29): > 10 µM | IC50 (Daudi): > 10 µM | IC50 (SW-403): > 10 µM | IC50 (SK-BR-3): > 10 µM | IC50 (BT-549): > 10 µM | IC50 (A549): > 10 µM | IC50 (SK-MEL3): > 10 µM | IC50 (SNU-5): > 10 µM | IC50 (Jurkat): > 10 µM | IC50 (Calu-6): > 10 µM | IC50 (AGS): > 10 µM | IC50 (NCI-H446): > 10 µM | IC50 (Ramos): > 10 µM | IC50 (LNCaP): > 10 µM | IC50 (SK-MES-1): > 10 µM | IC50 (SJSA-1): > 10 µM | IC50 (ACHN): > 10 µM | IC50 (786-0): > 10 µM | IC50 (COLO 320DM): > 10 µM | IC50 (NCI-H520): > 10 µM | IC50 (NCI-H69): > 10 µM
Structure (SMILES): O=C(NC1CN(Cc2cnn(Cc3ccccc3)c2)C1)c1cn(C2CC2)nn1
IC50 (DoTc2-4510): > 10 µM | IC50 (CFPAC-1): > 10 µM | IC50 (SU.86.86): > 10 µM | IC50 (AN3-CA): > 10 µM | IC50 [1]: 0.168 µM | IC50 (A 172): > 10 µM | IC50 (CRO-AP2): 0.075 µM | IC50 (UMUC3): > 10 µM | IC50 (C-33-A): > 10 µM | IC50 (ES-2): > 10 µM | IC50 [2]: > 10 µM | IC50 (CAL-62): > 10 µM | IC50 (HPAF-II): > 10 µM | IC50 (HT): > 10 µM | IC50 (MHH-PREB-1): > 10 µM | IC50 (JEG-3): > 10 µM | IC50 (DMS-53): > 10 µM | IC50 [3]: > 10 µM | IC50 (FaDu): > 10 µM | IC50 (Caov-3 cell line): > 10 µM | IC50 (CAMA-1): > 10 µM | IC50 (SW 954): > 10 µM | IC50 (CWR22R): > 10 µM | IC50 (769-P): > 10 µM | IC50 (HEL 92.1.7): > 10 µM | IC50 (DK-MG): > 10 µM | IC50 (EM-2): > 10 µM | IC50 (Malme-3M): > 10 µM
